In data set [1] the test system is Escherichia coli. Briefly: Antibacterial activity Escherichia coli MCR-1 assessed as inhibition of visible bacterial growth incubated for 18 hrs by microbroth dilution assay. It is filed as functional. The essentials:
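Colistin-resistant E. coli 25922 carrying MCR-1, grown from glycerol stock in kanamycin-supplemented TSB for 16 h at 37 °C, 220 rpm. Diluted 100-fold in kanamycin-supplemented TSB and grown to OD600 about 0.5, then diluted in MHB to 2 × 10^5 CFU/mL. Combined 1:1 with MHB serial dilutions of compounds. Sealed, 18 h at 37 °C, 600 rpm; lowest concentration without visible growth, triplicate technical replicates.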
(In general: Dilution methods test growth across graded concentrations, often in twofold steps.)

The next data set deals with Staphylococcus aureus. The data set is described as follows: Antibacterial activity Staphylococcus aureus USA300 assessed as inhibition of visible bacterial growth incubated for 18 hrs by microbroth dilution assay. It is filed as functional. The gist of the method: (§1)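 CLSI broth microdilution. Strains streaked from glycerol stocks onto blood agar (16 h, 37 °C); single colonies grown in TSB at 37 °C, 220 rpm, to OD600 about 0.5. Diluted in MHB to 2 × 10^5 CFU/mL and mixed 1:1 with compounds serially diluted in MHB from DMSO stocks (colistin from water stocks), polypropylene plates. Sealed, 18 h at 37 °C, 600 rpm. MIC taken as lowest concentration preventing visible growth, three technical replicates.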

Data set [2] has as its system Escherichia coli. Briefly: Antibacterial activity Escherichia coli ATCC 25922 assessed as inhibition of visible bacterial growth incubated for 18 hrs by microbroth dilution assay. Type of data set: functional. The gist of the method:
as §1

The next data set has as its system Acinetobacter baumannii. The data set is described as follows: Antibacterial activity Acinetobacter baumannii ATCC 17961 assessed as inhibition of visible bacterial growth incubated for 18 hrs by microbroth dilution assay. It is filed as functional. The essentials: as §1
Another data set has as its system Klebsiella pneumoniae. Briefly: Antibacterial activity Klebsiella pneumoniae ATCC 13883 assessed as inhibition of visible bacterial growth incubated for 18 hrs by microbroth dilution assay. Type of data set: functional. The essentials: as §1
The next data set relates to Pseudomonas aeruginosa. Briefly: Antibacterial activity Pseudomonas aeruginosa PAO1 assessed as inhibition of visible bacterial growth incubated for 18 hrs by microbroth dilution assay. Type of data set: functional. The gist of the method: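 CLSI broth microdilution. Colonies from blood agar (16 h, 37 °C) grown in TSB at 37 °C, 220 rpm, to OD600 about 0.5, then diluted in MHB to 2 × 10^5 CFU/mL. Added to DMSO-stock compounds serially diluted in MHB in polypropylene plates. Sealed, 18 h at 37 °C, 600 rpm. MIC = lowest concentration with no visible growth; three technical replicates.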

Data set [3] can be described thus: Hemolytic activity in sheep red blood cell assessed as hemolysis at 1 to 128 ug/ml incubated for 1 hrs relative to control. Type of data set: toxicity, cell-based, Ovis aries, Erythrocyte. Conditions: sheep red blood cells (erythrocytes), at 1 to 128 µg/mL, dose 1-128 µg/ml, read-out: Activity. The essentials:
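Defibrinated sheep erythrocytes washed five times in PBS with 0.002% Tween20 and normalized so the Triton control reads 2.5–3.0 at 415 nm. Mixed 1:1 with compound serial dilutions (128–1 μg/mL) and incubated 1 h at 37 °C, 500 rpm. Supernatant A415 is background-corrected with buffer and expressed as percent of 0.1% Triton X-100 (final). Run in triplicate.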

The structures appear in SMILES notation. In brackets after ≈: the same amount, converted by molar mass. *1 amine or outer side, *2 acyl side, *3 side chain or, on linkers, in order; H or OH if unused. Where a SMILES comes first, the peptide text is derived from it. [ ]: non-standard residue; d: D form. The star is where a group is joined. ξ: configuration not given here. X1 = C[C@@H](N=[N+]=[N-])[C@H](N[*:1])C(=O)[*:2]; Octanoyl(7-Me) = CC(C)CCCCCC(=O)*; Hexanoyl(4ξ-Me) = CCC(C)CCC(=O)*; dOrn = NCCC[C@@H](N)C(=O)O; Orn = NCCC[C@H](N)C(=O)O

A word on the MIC: it is the lowest concentration found to suppress growth.

As to `CCC(C)CCC(=O)N[C@H](CC(N)=O)C(=O)N[C@H](Cc1ccc(O)cc1)C(=O)N[C@H](Cc1c[nH]c2ccccc12)C(=O)N[C@H](CCCN)C(=O)N[C@@H](C)C(=O)NCC(=O)N[C@H](CCCN)C(=O)N[C@@H](Cc1c[nH]c2ccccc12)C(=O)N[C@H](C(=O)N[C@H](C(=O)NCC(=O)N[C@@H](CO)C(N)=O)[C@@H](C)CC)[C@@H](C)O` (stereo partly specified) ({Hexanoyl(4ξ-Me)}-[dN][dY][dW][dOrn]AG[dOrn]WTIGS-NH2), the MIC in the data set on Escherichia coli [1] is more than 32 µg/mL; in the data set on Staphylococcus aureus, more than 32 µg/mL; with Escherichia coli [2], more than 32 µg/mL; in the data set on Acinetobacter baumannii, more than 32 µg/mL; with Klebsiella pneumoniae, more than 32 µg/mL; in the data set on Pseudomonas aeruginosa, 32 µg/mL (≈ 21.4 µM).

Turning to `CCC(C)CCC(=O)N[C@H](CC(N)=O)C(=O)N[C@H](Cc1ccc(O)cc1)C(=O)N[C@H](Cc1c[nH]c2ccccc12)C(=O)N[C@H](CCCN)C(=O)N[C@@H](CCCN)C(=O)NCC(=O)N[C@H](CCCN)C(=O)N[C@@H](Cc1c[nH]c2ccccc12)C(=O)N[C@@H](C)C(=O)N[C@H](C(=O)NCC(=O)N[C@@H](CO)C(N)=O)[C@@H](C)CC` (stereo partly specified) ({Hexanoyl(4ξ-Me)}-[dN][dY][dW][dOrn][Orn]G[dOrn]WAIGS-NH2), the MIC with Escherichia coli [1] was 16 µg/mL (≈ 10.6 µM); in the data set on Staphylococcus aureus it was more than 32 µg/mL; in the data set on Escherichia coli [2], 8 µg/mL (≈ 5.31 µM); in the data set with Acinetobacter baumannii, 16 µg/mL (≈ 10.6 µM); with Klebsiella pneumoniae, 16 µg/mL (≈ 10.6 µM); with Pseudomonas aeruginosa it was 4 µg/mL (≈ 2.65 µM).

`CCC(C)CCC(=O)N[C@H](CC(N)=O)C(=O)N[C@H](Cc1ccc(O)cc1)C(=O)N[C@H](C)C(=O)N[C@H](CCCN)C(=O)N[C@@H](CCCN)C(=O)NCC(=O)N[C@H](CCCN)C(=O)N[C@@H](Cc1c[nH]c2ccccc12)C(=O)N[C@H](C(=O)N[C@H](C(=O)NCC(=O)N[C@@H](CO)C(N)=O)[C@@H](C)CC)[C@@H](C)O` (stereo partly specified) ({Hexanoyl(4ξ-Me)}-[dN][dY][dA][dOrn][Orn]G[dOrn]WTIGS-NH2): the MIC was more than 32 µg/mL in the data set on Escherichia coli [1]; more than 32 µg/mL in the data set on Staphylococcus aureus; more than 32 µg/mL with Escherichia coli [2]; more than 32 µg/mL in the data set with Acinetobacter baumannii; more than 32 µg/mL in the data set on Klebsiella pneumoniae; 32 µg/mL (≈ 22.5 µM) in the data set on Pseudomonas aeruginosa.

With `CCC(C)CCC(=O)N[C@H](CC(N)=O)C(=O)N[C@H](Cc1ccc(O)cc1)C(=O)N[C@H](Cc1c[nH]c2ccccc12)C(=O)N[C@H](CCCN)C(=O)N[C@@H](CCCN)C(=O)NCC(=O)N[C@H](CCCN)C(=O)N[C@@H](Cc1c[nH]c2ccccc12)C(=O)N[C@@H](CO)C(=O)N[C@H](C(=O)NCC(N)=O)[C@@H](C)CC` (stereo partly specified) ({Hexanoyl(4ξ-Me)}-[dN][dY][dW][dOrn][Orn]G[dOrn]WSIG-NH2), the MIC in the data set on Escherichia coli [1] was 8 µg/mL (≈ 5.57 µM); in the data set on Staphylococcus aureus, more than 32 µg/mL; in the data set on Escherichia coli [2], 4 µg/mL (≈ 2.79 µM); in the data set with Acinetobacter baumannii it was 8 µg/mL (≈ 5.57 µM); with Klebsiella pneumoniae, 4 µg/mL (≈ 2.79 µM); with Pseudomonas aeruginosa, 2 µg/mL (≈ 1.39 µM).

As for `CCC(C)CCC(=O)N[C@H](CC(N)=O)C(=O)N[C@H](Cc1ccc(O)cc1)C(=O)N[C@H](Cc1c[nH]c2ccccc12)C(=O)N[C@H](CCCN)C(=O)N[C@@H](CCCN)C(=O)NCC(=O)N[C@H](CCCN)C(=O)N[C@@H](Cc1c[nH]c2ccccc12)C(=O)N[C@H](C(=O)N[C@@H](C)C(=O)NCC(=O)N[C@@H](CO)C(N)=O)[C@@H](C)O` (stereo partly specified) ({Hexanoyl(4ξ-Me)}-[dN][dY][dW][dOrn][Orn]G[dOrn]WTAGS-NH2), the MIC is more than 32 µg/mL with Escherichia coli [1]; more than 32 µg/mL with Staphylococcus aureus; more than 32 µg/mL with Escherichia coli [2]; more than 32 µg/mL in the data set on Acinetobacter baumannii; more than 32 µg/mL with Klebsiella pneumoniae; 16 µg/mL (≈ 10.7 µM) in the data set with Pseudomonas aeruginosa.

For `CCC(C)CCC(=O)N[C@H](CC(N)=O)C(=O)N[C@H](Cc1ccc(O)cc1)C(=O)N[C@H](Cc1c[nH]c2ccccc12)C(=O)N[C@H](CCCN)C(=O)N[C@@H](CCCN)C(=O)NCC(=O)N[C@H](C)C(=O)N[C@@H](Cc1c[nH]c2ccccc12)C(=O)N[C@H](C(=O)N[C@H](C(=O)NCC(=O)N[C@@H](CO)C(N)=O)[C@@H](C)CC)[C@@H](C)O` (stereo partly specified) ({Hexanoyl(4ξ-Me)}-[dN][dY][dW][dOrn][Orn]G[dA]WTIGS-NH2), the MIC in the data set with Escherichia coli [1] was more than 32 µg/mL; in the data set on Staphylococcus aureus, more than 32 µg/mL; in the data set with Escherichia coli [2], more than 32 µg/mL; in the data set with Acinetobacter baumannii it was 16 µg/mL (≈ 10.7 µM); in the data set on Klebsiella pneumoniae, more than 32 µg/mL; in the data set on Pseudomonas aeruginosa it was 32 µg/mL (≈ 21.4 µM).

With `CCC(C)CCC(=O)N[C@H](CC(N)=O)C(=O)N[C@H](Cc1ccc(O)cc1)C(=O)N[C@H](Cc1c[nH]c2ccccc12)C(=O)N[C@H](CCCN)C(=O)N[C@@H](CCCN)C(=O)NCC(=O)N[C@H](CCCN)C(=O)N[C@@H](C)C(=O)N[C@H](C(=O)N[C@H](C(=O)NCC(=O)N[C@@H](CO)C(N)=O)[C@@H](C)CC)[C@@H](C)O` (stereo partly specified) ({Hexanoyl(4ξ-Me)}-[dN][dY][dW][dOrn][Orn]G[dOrn]ATIGS-NH2), the MIC in the data set on Escherichia coli [1] is more than 32 µg/mL; in the data set with Staphylococcus aureus it was more than 32 µg/mL; with Escherichia coli [2] it was more than 32 µg/mL; with Acinetobacter baumannii, more than 32 µg/mL; in the data set on Klebsiella pneumoniae it was more than 32 µg/mL; in the data set on Pseudomonas aeruginosa, 32 µg/mL (≈ 22.5 µM).

Take `CCC(C)CCC(=O)N[C@H](CC(N)=O)C(=O)N[C@H](Cc1ccc(O)cc1)C(=O)N[C@H](Cc1c[nH]c2ccccc12)C(=O)N[C@H](CCCN)C(=O)N[C@@H](CCCN)C(=O)N[C@@H](C)C(=O)N[C@H](CCCN)C(=O)N[C@@H](Cc1c[nH]c2ccccc12)C(=O)N[C@H](C(=O)N[C@H](C(=O)NCC(=O)N[C@@H](CO)C(N)=O)[C@@H](C)CC)[C@@H](C)O` (stereo partly specified) ({Hexanoyl(4ξ-Me)}-[dN][dY][dW][dOrn][Orn]A[dOrn]WTIGS-NH2): the minimum inhibitory concentration (MIC) is 32 µg/mL (≈ 20.6 µM) in the data set on Escherichia coli [1]; more than 32 µg/mL in the data set on Staphylococcus aureus; 32 µg/mL (≈ 20.6 µM) with Escherichia coli [2]; 32 µg/mL (≈ 20.6 µM) with Acinetobacter baumannii; more than 32 µg/mL in the data set with Klebsiella pneumoniae; 32 µg/mL (≈ 20.6 µM) with Pseudomonas aeruginosa.

As for `CCC(C)CCC(=O)N[C@H](CC(N)=O)C(=O)N[C@H](Cc1ccc(O)cc1)C(=O)N[C@H](Cc1c[nH]c2ccccc12)C(=O)N[C@H](CCCN)C(=O)N[C@@H](CCCN)C(=O)NCC(=O)N[C@H](CCCN)C(=O)N[C@@H](Cc1c[nH]c2ccccc12)C(=O)N[C@H](C(=O)N[C@H](C(=O)N[C@@H](C)C(=O)N[C@@H](CO)C(N)=O)[C@@H](C)CC)[C@@H](C)O` (stereo partly specified) ({Hexanoyl(4ξ-Me)}-[dN][dY][dW][dOrn][Orn]G[dOrn]WTIAS-NH2), the MIC in the data set with Escherichia coli [1] is 32 µg/mL (≈ 20.6 µM); in the data set on Staphylococcus aureus, more than 32 µg/mL; in the data set on Escherichia coli [2], 32 µg/mL (≈ 20.6 µM); in the data set with Acinetobacter baumannii, 32 µg/mL (≈ 20.6 µM); in the data set with Klebsiella pneumoniae it was more than 32 µg/mL; with Pseudomonas aeruginosa, 16 µg/mL (≈ 10.3 µM).

For the compound `CC[C@H](C)[C@H](NC(=O)[C@@H](NC(=O)[C@H](Cc1c[nH]c2ccccc12)NC(=O)[C@@H](CCCN)NC(=O)CNC(=O)[C@H](CCCN)NC(=O)[C@@H](CCCN)NC(=O)[C@@H](Cc1c[nH]c2ccccc12)NC(=O)[C@@H](Cc1ccc(O)cc1)NC(=O)[C@@H](CO)NC(=O)CCCCCC(C)C)[C@@H](C)N=[N+]=[N-])C(=O)N[C@@H](CC(N)=O)C(=O)NCC(=O)NCC(N)=O` ({Octanoyl(7-Me)}-[dS][dY][dW][dOrn][Orn]G[dOrn]W[X1]INGG-NH2), the minimal inhibitory concentration (MIC) is 4 µg/mL (≈ 2.43 µM) with Escherichia coli [1]; more than 32 µg/mL with Staphylococcus aureus; 4 µg/mL (≈ 2.43 µM) in the data set on Escherichia coli [2]; 2 µg/mL (≈ 1.21 µM) in the data set with Acinetobacter baumannii; 4 µg/mL (≈ 2.43 µM) in the data set with Klebsiella pneumoniae; 4 µg/mL (≈ 2.43 µM) with Pseudomonas aeruginosa. Also, the hemolysis at 1 h in data set [3] was less than 0.1%.

The values above are taken from ChEMBL document CHEMBL5380865, “Linearization of the Brevicidine and Laterocidine Lipopeptides Yields Analogues That Retain Full Antibacterial Activity” (J Med Chem, 2023).
